Results collected from several papers.
Protocols differ between the studies behind these lines.
Target: Protein kinase C eta type (PRKCH, Homo sapiens, UniProt P24723)

| SMILES | assay | conditions | measurement | value |
| --- | --- | --- | --- | --- |
| COc1cc2ncnc(Nc3ccc(Oc4ccccc4)c(C)c3C)c2cc1OC | enzyme activity, inhibitor | 1 µM | inhibition | 5% |
| CCCS(=O)(=O)Nc1ccc(F)c(C(=O)c2c[nH]c3ncc(-c4ccc(Cl)cc4)cc23)c1F | enzyme activity, inhibitor | 1 µM | inhibition | < 10% |
| CC(C)(O)[C@H]1CC[C@H](Nc2ccc3ncc(-c4cccc(C(F)(F)F)c4)n3n2)CC1 | enzyme activity, inhibitor | 1 µM | remaining activity | 97.2% |
| O=C(Nc1cnn(-c2csc(C(=O)NC3COC3)c2)c1)Nc1c(F)cccc1Cl | enzyme activity, inhibitor | 5 µM | remaining activity | 99% |
| Cn1cncc1C1=CN(c2ncnc3[nH]cnc23)CCS1 | enzyme activity, inhibitor, radiometric | 50 nM | inhibition | 15.8% |
| Cc1ccc(NC(=O)c2ccc(C)c(C(F)(F)F)c2)cc1C#Cc1nn(C2CCC(O)CC2)c2ncnc(N)c12 (stereo not shown) | cell-free assay | 10 µM | remaining signal | 72% |
| CC(=O)c1c(NS(C)(=O)=O)c2cc(-c3ccc(Cl)cc3)c(-c3ccc(Cl)cc3Cl)nc2n(C)c1=O | cell-free assay, competition with immobilised ligand | 1 µM | remaining binding | 91% |
| CCCOc1ccc(OC)c(F)c1C(=O)c1ccc(C(=O)N[C@@H]2CNC[C@H]2NC(=O)c2ccc3[nH]ncc3c2)cc1 | enzyme activity, inhibitor | 10 µM | remaining activity | 16% |
| CN(c1ccnc(CNc2nc(Nc3ccc4c(c3)CC(=O)N4)ncc2C(F)(F)F)n1)S(C)(=O)=O | cell-free assay, competition with immobilised ligand | 1 µM | remaining binding | 100% |
| CCN(CC)CCNC(=O)c1c(C)[nH]c(/C=C2\C(=O)Nc3ccc(F)cc32)c1C | enzyme activity, inhibitor | 10 µM | inhibition | 4% |
| CC(C)c1ccc(NC(=O)c2cccs2)c(-c2nc3ccccc3[nH]c2=O)c1 | enzyme activity, inhibitor | 1 µM | activity vs control | 108% |
| CNC(=O)Nc1ccc2c(c1)[C@@]1(CC2)OC(=O)N(CC(=O)N(Cc2ccc(F)cc2)[C@@H](C)C(F)(F)F)C1=O | cell-free assay, competition with immobilised ligand | 1 µM | remaining binding | 87% |
| CC/C(=N\NC(=O)NCc1cccc(O)c1)c1ccc(O)c(C)c1O | enzyme activity, inhibitor | 0.1 µM | inhibition | 44.8% |
| Nc1ncnc2occ(-c3ccc(NC(=O)Nc4cc(C(F)(F)F)ccc4F)cc3)c12 | cell-free assay | 20 µM | remaining signal | 64% |
| CCCOc1ccc([C@H]2[C@H](C(=O)O)[C@@H](c3ccc4c(c3)OCO4)CN2CC(=O)Nc2c(CC)cccc2CC)cc1 | cell-free assay, competition with immobilised ligand | 1 µM | remaining binding | 100% |
| Cn1cnc(Br)c1C1=CN(c2ncnc3[nH]cnc23)CCS1 | enzyme activity, inhibitor, radiometric | 50 nM | inhibition | 29.7% |
| CCN(CC)c1ccc(C2=NNC(=O)CC2C)cc1[N+](=O)[O-] (stereo not shown) | enzyme activity, inhibitor | 10 µM | remaining activity | 105% |
| CC(C)CC(=O)N1CCc2nc(-c3ccc(Br)cc3)nc(N(C)Cc3ccccc3)c2C1 | cell-free assay, competition with immobilised ligand | 0.1 µM | remaining binding | 94% |
| Cc1ccc(C(=O)Nc2ccc(CN3CCN(C)CC3)c(C(F)(F)F)c2)cc1C#Cc1cnc2cccnn12 | enzyme activity | 23.5 nM | remaining activity | 91% |
